Assay results: publication PMC6247064 (Cancer Science, 2018)

Test system: Japanese patients with advanced solid tumors
Test: Phase 1 study: safety, tolerability, DLT and treatment-emergent adverse events
Assay type: in vivo, human
In short: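 Open-label single-arm dose levels of 80 or 105 mg/m2 IV were given on day 1 of 14-day cycles, with at most 6 patients per level. Adverse events were graded by CTCAE v4.03. DLTs were related events in cycle 1 meeting predefined hematologic or nonhematologic criteria. Tolerability required a cycle 1 DLT rate <33%. Primary G-CSF prophylaxis was barred during DLT evaluation; G-CSF was allowed for treatment-emergent neutropenia and as secondary prophylaxis.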

## COc1cccc(OCCCN)c1-c1cc(Nc2cnc(C#N)cn2)n[nH]1 [Prexasertib]
105 mg/m^2 N = 6, Grade 3 + 4
  TEAE related to study treatment: Lung infection: 0 n (%)
  TEAE related to study treatment: Lymphocytopenia: 0 n (%)
  TEAE related to study treatment: Nausea: 0 n (%)
  TEAE related to study treatment: Neutropenia: 6 (100) n (%)
  TEAE related to study treatment: Pyrexia: 0 n (%)
  TEAE related to study treatment: Rash: 0 n (%)
  TEAE related to study treatment: Rash maculopapular: 0 n (%)
  TEAE related to study treatment: SVE (supraventricular extrasystoles): 0 n (%)
  TEAE related to study treatment: Stomatitis: 0 n (%)
  TEAE related to study treatment: Thrombocytopenia: 1 (16.7) n (%)
105 mg/m^2 N = 6, Grade 4
  TEAE related to study treatment: Anemia: 0 n (%)
  TEAE related to study treatment: Any: 3 (50.0) n (%)
  TEAE related to study treatment: Atrial fibrillation: 0 n (%)
  TEAE related to study treatment: Constipation: 0 n (%)
  TEAE related to study treatment: ECG QT prolonged: 0 n (%)
  TEAE related to study treatment: Fatigue: 0 n (%)
  TEAE related to study treatment: Febrile neutropenia: 0 n (%)
  TEAE related to study treatment: Headache: 0 n (%)
  TEAE related to study treatment: Hypocalcemia: 0 n (%)
  TEAE related to study treatment: Leukopenia: 1 (16.7) n (%)
  TEAE related to study treatment: Lung infection: 0 n (%)
  TEAE related to study treatment: Lymphocytopenia: 0 n (%)
  TEAE related to study treatment: Nausea: 0 n (%)
  TEAE related to study treatment: Neutropenia: 3 (50.0) n (%)
  TEAE related to study treatment: Pyrexia: 0 n (%)
  TEAE related to study treatment: Rash: 0 n (%)
  TEAE related to study treatment: Rash maculopapular: 0 n (%)
  TEAE related to study treatment: SVE (supraventricular extrasystoles): 0 n (%)
  TEAE related to study treatment: Stomatitis: 0 n (%)
  TEAE related to study treatment: Thrombocytopenia: 0 n (%)
105 mg/m^2 group
  Patients with at least 1 AE that led to a dose adjustment: 3 patients
  Patients with at least 1 AE that led to a dose delay: 3 patients
105 mg/m^2 group (105 to 80 mg/m^2)
  Patients with at least 1 AE that led to dose reduction: 1 patient
Total N = 12, Any grade
  TEAE related to study treatment: Anemia: 3 (25.0) n (%)
  TEAE related to study treatment: Any: 12 (100) n (%)
  TEAE related to study treatment: Atrial fibrillation: 1 (8.3) n (%)
  TEAE related to study treatment: Constipation: 3 (25.0) n (%)
  TEAE related to study treatment: ECG QT prolonged: 2 (16.7) n (%)
  TEAE related to study treatment: Fatigue: 2 (16.7) n (%)
  TEAE related to study treatment: Febrile neutropenia: 2 (16.7) n (%)
  TEAE related to study treatment: Headache: 1 (8.3) n (%)
  TEAE related to study treatment: Hypocalcemia: 1 (8.3) n (%)
  TEAE related to study treatment: Leukopenia: 12 (100) n (%)
  TEAE related to study treatment: Lung infection: 1 (8.3) n (%)
  TEAE related to study treatment: Lymphocytopenia: 2 (16.7) n (%)
  TEAE related to study treatment: Nausea: 2 (16.7) n (%)
  TEAE related to study treatment: Neutropenia: 11 (91.7) n (%)
  TEAE related to study treatment: Pyrexia: 2 (16.7) n (%)
  TEAE related to study treatment: Rash: 1 (8.3) n (%)
  TEAE related to study treatment: Rash maculopapular: 2 (16.7) n (%)
  TEAE related to study treatment: SVE (supraventricular extrasystoles): 1 (8.3) n (%)
  TEAE related to study treatment: Stomatitis: 1 (8.3) n (%)
  TEAE related to study treatment: Thrombocytopenia: 8 (66.7) n (%)
Total N = 12, Grade 3
  TEAE related to study treatment: Anemia: 1 (8.3) n (%)
  TEAE related to study treatment: Any: 5 (41.7) n (%)
  TEAE related to study treatment: Atrial fibrillation: 0 n (%)
  TEAE related to study treatment: Constipation: 0 n (%)
  TEAE related to study treatment: ECG QT prolonged: 0 n (%)
  TEAE related to study treatment: Fatigue: 0 n (%)
  TEAE related to study treatment: Febrile neutropenia: 1 (8.3) n (%)
  TEAE related to study treatment: Headache: 0 n (%)
  TEAE related to study treatment: Hypocalcemia: 0 n (%)
  TEAE related to study treatment: Leukopenia: 5 (41.7) n (%)
  TEAE related to study treatment: Lung infection: 0 n (%)
  TEAE related to study treatment: Lymphocytopenia: 1 (8.3) n (%)
  TEAE related to study treatment: Nausea: 0 n (%)
  TEAE related to study treatment: Neutropenia: 4 (33.3) n (%)
  TEAE related to study treatment: Pyrexia: 0 n (%)
  TEAE related to study treatment: Rash: 0 n (%)
  TEAE related to study treatment: Rash maculopapular: 0 n (%)
  TEAE related to study treatment: SVE (supraventricular extrasystoles): 0 n (%)
  TEAE related to study treatment: Stomatitis: 0 n (%)
  TEAE related to study treatment: Thrombocytopenia: 3 (25.0) n (%)
Total N = 12, Grade 3 + 4
  TEAE related to study treatment: Anemia: 2 (16.7) n (%)
  TEAE related to study treatment: Any: 12 (100) n (%)
  TEAE related to study treatment: Atrial fibrillation: 0 n (%)
  TEAE related to study treatment: Constipation: 0 n (%)
  TEAE related to study treatment: ECG QT prolonged: 0 n (%)
  TEAE related to study treatment: Fatigue: 0 n (%)
  TEAE related to study treatment: Febrile neutropenia: 2 (16.7) n (%)
  TEAE related to study treatment: Headache: 0 n (%)
  TEAE related to study treatment: Hypocalcemia: 0 n (%)
  TEAE related to study treatment: Leukopenia: 9 (75.0) n (%)
  TEAE related to study treatment: Lung infection: 0 n (%)
  TEAE related to study treatment: Lymphocytopenia: 1 (8.3) n (%)
  TEAE related to study treatment: Nausea: 0 n (%)
  TEAE related to study treatment: Neutropenia: 10 (83.3) n (%)
  TEAE related to study treatment: Pyrexia: 0 n (%)
  TEAE related to study treatment: Rash: 0 n (%)
  TEAE related to study treatment: Rash maculopapular: 0 n (%)
  TEAE related to study treatment: SVE (supraventricular extrasystoles): 0 n (%)
  TEAE related to study treatment: Stomatitis: 0 n (%)
  TEAE related to study treatment: Thrombocytopenia: 4 (33.3) n (%)
Total N = 12, Grade 4
  TEAE related to study treatment: Anemia: 1 (8.3) n (%)
  TEAE related to study treatment: Any: 7 (58.3) n (%)
  TEAE related to study treatment: Atrial fibrillation: 0 n (%)
  TEAE related to study treatment: Constipation: 0 n (%)
  TEAE related to study treatment: ECG QT prolonged: 0 n (%)
  TEAE related to study treatment: Fatigue: 0 n (%)
  TEAE related to study treatment: Febrile neutropenia: 1 (8.3) n (%)
  TEAE related to study treatment: Headache: 0 n (%)
  TEAE related to study treatment: Hypocalcemia: 0 n (%)
  TEAE related to study treatment: Leukopenia: 4 (33.3) n (%)
  TEAE related to study treatment: Lung infection: 0 n (%)
  TEAE related to study treatment: Lymphocytopenia: 0 n (%)
  TEAE related to study treatment: Nausea: 0 n (%)
  TEAE related to study treatment: Neutropenia: 6 (50.0) n (%)
  TEAE related to study treatment: Pyrexia: 0 n (%)
  TEAE related to study treatment: Rash: 0 n (%)
  TEAE related to study treatment: Rash maculopapular: 0 n (%)
  TEAE related to study treatment: SVE (supraventricular extrasystoles): 0 n (%)
  TEAE related to study treatment: Stomatitis: 0 n (%)
  TEAE related to study treatment: Thrombocytopenia: 1 (8.3) n (%)
All 12 patients
  Frequently-reported TEAE: leukopenia: 100%
  Frequently-reported TEAE: neutropenia: 91.7%
  Frequently-reported TEAE: thrombocytopenia: 66.7%
  Nonhematologic grade 3 or 4 treatment-related TEAE: no reported nonhematologic grade 3 or 4 treatment‐related TEAE
All 12 patients (1 instance)
  Treatment-related grade 4 TEAE: anemia: 8.3%
  Treatment-related grade 4 TEAE: febrile neutropenia: 8.3%
  Treatment-related grade 4 TEAE: thrombocytopenia: 8.3%
All 12 patients (4 patients)
  Treatment-related grade 4 TEAE: leukopenia: 33.3%
All 12 patients (6 patients)
  Treatment-related grade 4 TEAE: neutropenia: 50.0%
All patients
  AE that led to treatment interruption: No patients experienced AE that led to treatment interruption
  Clinically significant cardiac toxicities or AE related to QT prolongation: No clinically significant cardiac toxicities or AE related to QT prolongation were observed
  Discontinuation of the study due to an AE: no patients discontinued the study due to an AE
  Patient deaths during the study: No patient deaths were reported
All patients (8 patients)
  Patients with at least 1 AE that led to a dose adjustment: 66.7%
All patients (Five patients)
  Patients with at least 1 AE that led to dose reduction: 41.7%
All patients (Six patients)
  Patients with at least 1 AE that led to a dose delay: 50.0%
All patients, 1 patient in each group
  Dose reduction due to febrile neutropenia: 16.7%
All patients, 2 patients in each group
  Dose delay due to neutropenia: 33.3%
Day of cycle
  Neutrophil count nadir in patients with grade 4 drug-related neutropenia: ~8 days
In most cases, transient
  Duration of grade 4 neutrophil decreases: < 5 days
Recommended dose of 105 mg/m^2, Japanese patients
  Tolerability (DLT frequency in cycle 1 <33%): confirmed
